Measurements as given in ChEMBL document CHEMBL1134293, “Design of selective and soluble inhibitors of tumor necrosis factor-alpha converting enzyme (TACE)” (J Med Chem, 2001).
Converted amounts (≈) assume the structure as drawn.

What was measured:
[1] = target: Matrix metalloproteinase-9 (Homo sapiens, UniProt P14780); experiment: Inhibition potency was determined by fluorescence-based peptide assay against matrix metalloprotease-9
Procedure, shortened: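 Catalytic domain of proMMP-9 purified from baculovirus-infected T. ni cell media, 0.1 nM in 200 mM NaCl, 50 mM Tris, 5 mM CaCl2, 10 μM ZnSO4, 0.01% Brij 35, pH 7.6. Preincubated with inhibitor 20 min at room temperature; fluorogenic Dnp-Pro-Cha-Gly-Cys(Me)-His-Ala-Lys(Nma)-NH2 added; fluorescence ex 343/em 450 nm; eleven-point 3-fold dilutions give IC50 (nM).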

Stromelysin-1 = Stromelysin-1 (Homo sapiens, UniProt P08254); experiment: Inhibition potency was determined by fluorescence-based peptide assay against matrix metalloprotease-3; set-up: species or system Escherichia coli
Procedure, shortened: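 Full-length active MMP-3 expressed in E. coli, refolded 1 h in 200 mM NaCl, 50 mM Tris, 5 mM CaCl2, 10 μM ZnSO4, 0.01% Brij 35, pH 7.6, used at 5 nM in the same buffer. Preincubated 20 min at room temperature with inhibitor across eleven 3-fold dilutions, then fluorogenic Dnp-Pro-Cha-Gly-Cys(Me)-His-Ala-Lys(Nma)-NH2 added; product read at ex 343/em 450 nm; IC50 (nM).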

[2] = target: Disintegrin and metalloproteinase domain-containing protein 17 (Homo sapiens, UniProt P78536); experiment: Inhibition of TACE using scintillation proximity assay (SPA)
Interstitial collagenase = target: T1, Interstitial collagenase (Homo sapiens, UniProt P03956); experiment: Inhibition potency was determined by fluorescence-based peptide assay against matrix metalloprotease-1; set-up: species or system Escherichia coli
T1 sequence (P03956 whole entry): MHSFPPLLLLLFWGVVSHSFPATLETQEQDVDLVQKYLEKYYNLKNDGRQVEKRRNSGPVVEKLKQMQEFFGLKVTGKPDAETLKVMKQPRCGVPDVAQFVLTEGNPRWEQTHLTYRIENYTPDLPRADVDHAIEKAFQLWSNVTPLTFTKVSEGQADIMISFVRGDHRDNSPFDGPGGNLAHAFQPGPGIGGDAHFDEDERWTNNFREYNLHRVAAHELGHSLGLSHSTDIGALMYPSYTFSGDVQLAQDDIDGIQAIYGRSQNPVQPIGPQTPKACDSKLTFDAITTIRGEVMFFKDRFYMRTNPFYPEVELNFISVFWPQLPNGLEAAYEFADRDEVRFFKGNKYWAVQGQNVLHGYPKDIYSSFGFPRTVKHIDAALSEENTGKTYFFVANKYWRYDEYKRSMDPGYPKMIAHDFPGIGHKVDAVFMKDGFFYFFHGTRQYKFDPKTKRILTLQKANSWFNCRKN
Procedure, shortened: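 Recombinant MMP-1 catalytic domain expressed in E. coli, refolded 1 h in 200 mM NaCl, 50 mM Tris, 5 mM CaCl2, 10 μM ZnSO4, 0.01% Brij 35, pH 7.6, and assayed at 1.0 nM in the same buffer. Enzyme preincubated 20 min at room temperature with inhibitor (eleven-point 3-fold dilutions). Reaction started with fluorogenic Dnp-Pro-Cha-Gly-Cys(Me)-His-Ala-Lys(Nma)-NH2; ex 343/em 450 nm; IC50 (nM).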

Mus musculus [3] = experiment: Inhibition of soluble TNF-alpha production in LPS-Stimulated mice by administration of 40 mg/kg compound per orally; format: functional; settings: route oral
Procedure, shortened: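 Female C3H/hen mice gavaged at 40 mg/kg (5 mL/kg, homogenized suspension in 0.5% HPMC/0.1% Tween 80) 10 min before ip LPS 0.2 mg/kg in PBS. Killed at 90 min; vena cava plasma TNF-α by ELISA. Percent inhibition vs vehicle group, n = 7 each, 2-sided t-test.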

[4] = Solubility in simulated gastric fluid; format: physicochemical; settings: read-out: S
Mus musculus [5] = experiment: Inhibition of soluble TNF-alpha production in LPS-Stimulated mice by administration of 40 mg/kg compound subcutaneously; format: functional; settings: sc, route subcutaneous
Procedure, shortened: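 Female C3H/hen mice given 40 mg/kg sc (0.2 mL; DMSO stock into 0.9% NaCl/30% Trappsol HPB-20, final 1% DMSO) 10 min before ip LPS 0.2 mg/kg in PBS. Plasma from vena cava at 90 min, TNF-α by ELISA; percent inhibition vs vehicle controls, n = 7 per group, 2-sided t-test.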

Rattus norvegicus = species: Rattus norvegicus; experiment: Inhibition of TNF alpha production in rat Zymosan inflammation model; format: functional
Procedure, shortened: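 Male Lewis rats given single sc dose (50 mg/kg) as aqueous suspension in 5% EtOH, 5% propylene glycol, 10% Cremephore, 10% Molecusol (5 mL/kg), 10 min before intrapleural zymosan (0.5 mg in 0.25 mL H2O).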

Chain of Disintegrin and metalloproteinase domain-containing protein 17 (P78536 whole entry, the tested form may be a part): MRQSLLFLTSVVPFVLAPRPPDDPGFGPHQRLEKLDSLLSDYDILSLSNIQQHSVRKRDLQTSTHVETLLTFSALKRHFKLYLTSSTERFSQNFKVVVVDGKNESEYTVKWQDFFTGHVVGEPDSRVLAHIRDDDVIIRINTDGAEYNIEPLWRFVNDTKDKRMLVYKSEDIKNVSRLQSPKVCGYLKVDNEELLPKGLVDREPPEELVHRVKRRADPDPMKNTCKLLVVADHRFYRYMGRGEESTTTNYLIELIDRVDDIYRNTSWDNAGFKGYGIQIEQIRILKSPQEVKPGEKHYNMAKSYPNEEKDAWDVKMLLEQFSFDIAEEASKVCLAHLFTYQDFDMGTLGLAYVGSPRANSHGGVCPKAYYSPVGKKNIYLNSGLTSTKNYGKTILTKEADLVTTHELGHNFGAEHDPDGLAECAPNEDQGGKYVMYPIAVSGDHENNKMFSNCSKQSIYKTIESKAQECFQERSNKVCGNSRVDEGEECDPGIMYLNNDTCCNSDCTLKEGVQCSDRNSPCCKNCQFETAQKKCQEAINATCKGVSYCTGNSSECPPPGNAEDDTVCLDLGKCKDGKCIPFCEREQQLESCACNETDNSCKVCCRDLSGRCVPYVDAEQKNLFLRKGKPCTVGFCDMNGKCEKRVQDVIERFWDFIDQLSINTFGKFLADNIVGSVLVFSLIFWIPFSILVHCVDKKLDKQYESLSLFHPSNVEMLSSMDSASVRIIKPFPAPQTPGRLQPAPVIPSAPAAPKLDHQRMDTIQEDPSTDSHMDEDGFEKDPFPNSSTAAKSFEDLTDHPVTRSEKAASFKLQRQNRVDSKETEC
Chain of Matrix metalloproteinase-9 (P14780 whole entry, the tested form may be a part): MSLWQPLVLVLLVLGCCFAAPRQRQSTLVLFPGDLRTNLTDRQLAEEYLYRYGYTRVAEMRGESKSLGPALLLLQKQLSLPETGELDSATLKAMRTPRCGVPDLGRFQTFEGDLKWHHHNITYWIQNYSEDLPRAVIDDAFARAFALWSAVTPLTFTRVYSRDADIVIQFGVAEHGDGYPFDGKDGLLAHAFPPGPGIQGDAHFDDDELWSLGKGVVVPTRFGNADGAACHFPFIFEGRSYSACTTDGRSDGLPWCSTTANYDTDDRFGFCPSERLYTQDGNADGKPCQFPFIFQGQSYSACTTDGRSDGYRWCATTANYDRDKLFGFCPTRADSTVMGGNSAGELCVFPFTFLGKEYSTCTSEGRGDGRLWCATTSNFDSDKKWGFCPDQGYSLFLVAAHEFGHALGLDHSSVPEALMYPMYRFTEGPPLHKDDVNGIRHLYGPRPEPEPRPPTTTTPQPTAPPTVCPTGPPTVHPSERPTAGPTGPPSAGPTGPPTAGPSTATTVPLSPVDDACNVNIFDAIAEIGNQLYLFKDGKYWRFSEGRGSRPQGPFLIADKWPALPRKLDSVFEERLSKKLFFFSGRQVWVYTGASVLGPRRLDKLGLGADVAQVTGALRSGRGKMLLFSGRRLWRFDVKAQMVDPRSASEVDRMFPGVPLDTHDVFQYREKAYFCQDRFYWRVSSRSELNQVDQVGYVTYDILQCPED
Chain of Stromelysin-1 (P08254 whole entry): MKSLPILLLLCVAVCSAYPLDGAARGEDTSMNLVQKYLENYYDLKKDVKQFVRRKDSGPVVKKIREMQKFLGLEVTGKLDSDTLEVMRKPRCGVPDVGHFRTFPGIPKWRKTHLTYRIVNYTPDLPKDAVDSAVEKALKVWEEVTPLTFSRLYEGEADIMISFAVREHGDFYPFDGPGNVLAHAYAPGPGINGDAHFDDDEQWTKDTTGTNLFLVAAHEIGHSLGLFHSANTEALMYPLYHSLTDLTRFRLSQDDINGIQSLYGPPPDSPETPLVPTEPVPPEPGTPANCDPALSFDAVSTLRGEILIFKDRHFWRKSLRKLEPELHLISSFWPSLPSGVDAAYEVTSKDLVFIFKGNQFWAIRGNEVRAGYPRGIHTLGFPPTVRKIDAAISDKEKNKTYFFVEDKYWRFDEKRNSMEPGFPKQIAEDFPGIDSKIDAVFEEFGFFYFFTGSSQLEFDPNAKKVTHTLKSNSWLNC

| IC50 [1] [nM] | IC50 (Stromelysin-1) [nM] | IC50 [2] [nM] | IC50 (Interstitial collagenase) [nM] | Structure (SMILES) | inhibition in vivo at 40 mg/kg (Mus musculus [3]) [%] | solubility [4] [µg/mL] | inhibition in vivo at 40 mg/kg (Mus musculus [5]) [%] | Inhibition (Rattus norvegicus) [%] |
| --- | --- | --- | --- | --- | --- | --- | --- | --- |
| 379 | 218 | 11 | > 2700 | CCC[C@@H]([C@@H](Cc1ccc(C)s1)C(=O)N[C@@H](CCC/N=C(/N)NS(=O)(=O)c1ccccn1)C(=O)Nc1nccs1)N(O)C=O |  |  |  |  |
| 43 | 84 | 6 | 76 | CCC[C@@H]([C@@H](CC(C)C)C(=O)N[C@@H](CCC/N=C(/N)NS(=O)(=O)c1ccccn1)C(=O)Nc1nccs1)N(O)C=O | -28 |  |  |  |
| 12 | 49 | 35 | 8.1 | CC(C)C[C@@H](C(=O)N[C@H](C(=O)Nc1nccs1)[C@H](C)CC/N=C(/N)NS(C)(=O)=O)[C@H](C(C)C)N(O)C=O | 7 |  |  |  |
| 8.5 | 169 | 12 | 18 | CC(C)C[C@@H](C(=O)N[C@H](C(=O)Nc1nccs1)[C@H](C)CC/N=C(/N)NS(C)(=O)=O)[C@H](C)N(O)C=O | -3 | > 2130 |  |  |
| 22 | 62 | 42 | 21 | CC(C)C[C@@H](C(=O)N[C@@H](CCC/N=C(/N)NS(C)(=O)=O)C(=O)Nc1nccs1)[C@H](C(C)C)N(O)C=O |  |  |  |  |
| 71 | 115 | 16 | 96 | CC1CCC(C[C@@H](C(=O)N[C@@H](CCCN=C(N)NS(=O)(=O)c2ccccn2)C(=O)Nc2nccs2)[C@H](C(C)C)N(O)C=O)CC1 (stereo partly drawn) | -9 |  |  |  |
| 51 | 122 | 7.9 | 100 | CCC[C@@H]([C@@H](CC(C)C)C(=O)N[C@@H](CCCN=C(N)NS(C)(=O)=O)C(=O)Nc1nccs1)N(O)C=O |  | > 1130 |  |  |
| 22 | 17 | 8 | 52 | CC(C)C[C@@H](C(=O)N[C@H](C(=O)Nc1nccs1)[C@H](C)CC/N=C(/N)NS(C)(=O)=O)[C@H](CCC(F)(F)F)N(O)C=O | -5 |  |  |  |
| 143 | 282 | 6 | 133 | CCC[C@@H]([C@@H](CC1CCC(C)CC1)C(=O)N[C@@H](CCCN=C(N)NS(=O)(=O)c1ccccn1)C(=O)Nc1nccs1)N(O)C=O (stereo partly drawn) |  | 160 (≈ 241 µM) |  |  |
| 48 | 156 | 6 | 57 | CCC[C@@H]([C@@H](CC(C)C)C(=O)N[C@H](C(=O)Nc1nccs1)[C@H](C)CCN=C(N)NS(C)(=O)=O)N(O)C=O | 28 |  |  |  |
| 89 | 155 | 14 | 122 | CC1CCC(C[C@@H](C(=O)N[C@@H](CCCN=C(N)NS(C)(=O)=O)C(=O)Nc2nccs2)[C@H](C(C)C)N(O)C=O)CC1 (stereo partly drawn) | 32 | 1400 (≈ 2330 µM) |  |  |

| Structure (SMILES) | IC50 [1] [nM] | IC50 (Stromelysin-1) [nM] | IC50 [2] [nM] | IC50 (Interstitial collagenase) [nM] | inhibition in vivo at 40 mg/kg (Mus musculus [3]) [%] | solubility [4] [µg/mL] | inhibition in vivo at 40 mg/kg (Mus musculus [5]) [%] | Inhibition (Rattus norvegicus) [%] |
| --- | --- | --- | --- | --- | --- | --- | --- | --- |
| N/C(=N/CCC[C@H](NC(=O)[C@H](CC1CCCCC1)[C@H](CCC(F)(F)F)N(O)C=O)C(=O)Nc1nccs1)N[N+](=O)[O-] | 49 | 214 | 5 | 110 | -24 | 54 (≈ 88.7 µM) | 73 |  |
| CCC[C@@H]([C@@H](Cc1ccc(C)s1)C(=O)N[C@@H](CCC/N=C(/N)N[N+](=O)[O-])C(=O)Nc1nccs1)N(O)C=O | 190 | 79 |  | > 2500 |  |  |  |  |
| CC1CCC(C[C@@H](C(=O)N[C@@H](CCC/N=C(/N)N[N+](=O)[O-])C(=O)Nc2nccs2)[C@H](C(C)C)N(O)C=O)CC1 (stereo partly drawn) | 35 | 76 |  | 85 | -6 | 210 (≈ 369 µM) | 71 |  |
| CC(C)C[C@@H](C(=O)N[C@H](C(=O)Nc1nccs1)[C@H](C)CC/N=C(/N)N[N+](=O)[O-])[C@H](C)N(O)C=O | 19 | 273 | 7 | 38 | -2 | > 850 |  |  |
| NC(=NCCC[C@H](NC(=O)[C@H](CC1CCCCC1)[C@H](C1CC1)N(O)C=O)C(=O)Nc1nccs1)N[N+](=O)[O-] | 602 | 1490 | 22 | 144 | -3 | 920 (≈ 1660 µM) | 56 |  |
| CCC[C@@H]([C@@H](CC(C)C)C(=O)N[C@H](C(=O)Nc1nccs1)[C@H](C)CC/N=C(/N)N[N+](=O)[O-])N(O)C=O | 13 | 47 | 5 | 24 | -10 |  |  |  |
| CCC[C@@H]([C@@H](CC1CCC(C)CC1)C(=O)N[C@@H](CCC/N=C(/N)N[N+](=O)[O-])C(=O)Nc1nccs1)N(O)C=O (stereo partly drawn) | 115 | 200 | 9 | 188 | -19 | 160 (≈ 281 µM) | 64 |  |
| CCC[C@@H]([C@@H](CC(C)C)C(=O)N[C@@H](CCC/N=C(/N)N[N+](=O)[O-])C(=O)Nc1nccs1)N(O)C=O | 13 | 31 |  | 34 | -29 | > 1600 | 96 | 30 |
| CCC[C@@H]([C@@H](CC1CCCCC1)C(=O)N[C@@H](CCC/N=C(/N)N[N+](=O)[O-])C(=O)Nc1nccs1)N(O)C=O | 55 | 203 | 8 | 108 | -27 | 330 (≈ 595 µM) | 72 |  |
| CC(C)C[C@@H](C(=O)N[C@@H](CCC/N=C(/N)N[N+](=O)[O-])C(=O)Nc1nccs1)[C@H](Cc1ccccc1)N(O)C=O | 11 | 31 |  | 26 |  |  |  |  |
